Consider six molecules from ChEMBL document CHEMBL4138201, “Synthesis and biological evaluation of sulfur-containing shikonin oxime derivatives as potential antineoplastic agents” (Eur J Med Chem, 2018).

Where only a bound is given, the exact number is not on record here.

In experiment [1] the test system is HCT-15. Put plainly: Cytotoxicity against human HCT15 cells after 48 hrs by MTT assay. It is filed as functional, cell-based. Particulars: HCT-15, 48 h. The method, boiled down:
(§1)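 MTT colorimetric assay. Shikonin and 5-fluorouracil served as reference agents. IC₅₀ obtained by linear regression of each compound's concentration–response curve.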
On the technique in general: Tetrazolium assays rely on reduction of a dye to a coloured formazan, in cell work by metabolically active cells.

A short description of experiment [2]: Cytotoxicity against human HSF cells after 48 hrs by MTT assay. Format: cell-based. The method, boiled down: as §1
The test system of experiment [3] is Bel-7402. Put plainly: Cytotoxicity against human Bel7402 cells after 48 hrs by MTT assay. Format: functional, cell-based. Particulars: Bel-7402, 48 h. The method, boiled down:
as §1

For experiment [4], the system named is MGC-803. The experiment is described as follows: Cytotoxicity against human MGC803 cells after 48 hrs by MTT assay. It is filed as functional, cell-based. Particulars: MGC-803, 48 h. The method, boiled down: as §1
Experiment [5] relates to MCF7. Put plainly: Cytotoxicity against human MCF7 cells after 48 hrs by MTT assay. It is filed as functional, cell-based. To be noted: MCF7, 48 h. The gist of the method: as §1
Experiment [6] in a line: Induction of NO release in phosphate buffer at pH 7.4 at 0.1 mM measured after 2 hrs in presence of N-acetylcysteine by Griess assay. Format: functional. The method, boiled down:
(§2)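 Percentage of NO released in vitro measured by Griess assay against a standard curve. Incubation in 0.5 mM N-acetylcysteine, read hourly from 1 to 6 h.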
(In general: Griess reagent forms a coloured azo dye with nitrite.)

A short description of experiment [7]: Induction of NO release in phosphate buffer at pH 7.4 at 0.1 mM measured after 3 hrs in presence of N-acetylcysteine by Griess assay. It is filed as functional. The method, boiled down:
as §2

Experiment [8] can be described thus: Induction of NO release in phosphate buffer at pH 7.4 at 0.1 mM measured after 1 hr in presence of N-acetylcysteine by Griess assay. Format: functional. The method, boiled down:
as §2

The nature of experiment [9]: Induction of NO release in phosphate buffer at pH 7.4 at 0.1 mM measured after 6 hrs in presence of N-acetylcysteine by Griess assay. It is filed as functional. The method, boiled down: as §2
The nature of experiment [10]: Induction of NO release in phosphate buffer at pH 7.4 at 0.1 mM measured after 5 hrs in presence of N-acetylcysteine by Griess assay. It is filed as functional. The method, boiled down: as §2
Experiment [11] is described as follows: Induction of NO release in phosphate buffer at pH 7.4 at 0.1 mM measured after 4 hrs in presence of N-acetylcysteine by Griess assay. Format: functional. The gist of the method:
as §2

A word on the IC50: it is the point on the concentration scale where inhibition reaches its midpoint. Read a high IC50 as a need for much substance. Take `CCCCCCCCSC(CC=C(C)C)c1cc(OC)c2c(c1OC)/C(=N/O)C=C/C2=N\O` (stereo unspecified): the IC50 in experiment [1] was 1.25 µM; in experiment [2], above 50 µM; in experiment [3], 6.37 µM; in experiment [4] it was 2.29 µM; in experiment [5] it was 25.7 µM.
Consider `COc1ccccc1C(=O)SC(CC=C(C)C)c1cc(OC)c2c(c1OC)/C(=N/O)C=C/C2=N\O` (stereo unspecified), for which the IC50 in experiment [1] is 0.89 µM; in experiment [2] it was above 50 µM; in experiment [3] it was 1.06 µM; in experiment [4], 1.37 µM; in experiment [5], 19.8 µM.
In the case of `COc1cc(C(CC=C(C)C)SC(=O)c2cccc(Cl)c2)c(OC)c2c1/C(=N/O)C=C/C2=N\O` (stereo unspecified), the IC50 in experiment [1] was 2.64 µM; in experiment [2] it was above 50 µM; in experiment [3] it was 12.1 µM; in [4], 8.73 µM; in experiment [5], 42.9 µM.
For the molecule `CCCCCCCCCCSC(CC=C(C)C)c1cc(OC)c2c(c1OC)/C(=N/O)C=C/C2=N\O` (stereo unspecified), the IC50 in experiment [1] was 7.43 µM; in experiment [2], above 50 µM; in [3], 25.4 µM; in experiment [4], 19.2 µM; in experiment [5], 48.3 µM.
As to `COc1cc(C(CC=C(C)C)SC(=O)c2ccc(NC(=O)OC(C)(C)C)cc2)c(OC)c2c1/C(=N/O)C=C/C2=N\O` (stereo unspecified), the IC50 was 3.39 µM in [1]; above 50 µM in experiment [2]; 9.17 µM in [3]; 6.56 µM in experiment [4]; 32.4 µM in experiment [5].
Regarding `COc1cc(C(CC=C(C)C)SCCC(C)C)c(OC)c2c1/C(=N/O)C=C/C2=N\O` (stereo unspecified), the IC50 in experiment [1] is 1.14 µM; in experiment [2] it was above 50 µM; in experiment [3], 5.43 µM; in experiment [4], 3.36 µM; in experiment [5], 27.2 µM. Further, the Activity was found to be 0.027% in [6]; 0.033% in [7]; 0.023% in [8]; 0.024% in [9]; 0.029% in experiment [10]; 0.038% in [11].
